Measured values taken from article PMC7547215 (Proceedings of the National Academy of Sciences of the …, 2020).
Read-outs that look alike come from different tables or passages of the source.

Columns and labels:
porcine RNase L H680N = assay: Differential scanning fluorimetry; type: binding
A549 cells = assay: Cell survival; type: cell-based, human; conditions: up to 25 μM (SU 3 to 25 μM), over 30 h
Outline: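 Human A549 cells cultured with test compound across a concentration series. Dye-labelled cells imaged in real time, and percent survival calculated. Mean ± SD of three survival profiles.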

RNase L [1] = conditions: read-out: IC50, ribonuclease activity of RNase L in vitro; cited from earlier work
RNase L [2] = conditions: cited from earlier work
porcine RNase L [3] = molecular target: T1, porcine RNase L (Sus scrofa, UniProt A5H025); assay: Fluorescence-based RNase L endoribonuclease cleavage assay; type: biochemical
T1 sequence (A5H025 1-743): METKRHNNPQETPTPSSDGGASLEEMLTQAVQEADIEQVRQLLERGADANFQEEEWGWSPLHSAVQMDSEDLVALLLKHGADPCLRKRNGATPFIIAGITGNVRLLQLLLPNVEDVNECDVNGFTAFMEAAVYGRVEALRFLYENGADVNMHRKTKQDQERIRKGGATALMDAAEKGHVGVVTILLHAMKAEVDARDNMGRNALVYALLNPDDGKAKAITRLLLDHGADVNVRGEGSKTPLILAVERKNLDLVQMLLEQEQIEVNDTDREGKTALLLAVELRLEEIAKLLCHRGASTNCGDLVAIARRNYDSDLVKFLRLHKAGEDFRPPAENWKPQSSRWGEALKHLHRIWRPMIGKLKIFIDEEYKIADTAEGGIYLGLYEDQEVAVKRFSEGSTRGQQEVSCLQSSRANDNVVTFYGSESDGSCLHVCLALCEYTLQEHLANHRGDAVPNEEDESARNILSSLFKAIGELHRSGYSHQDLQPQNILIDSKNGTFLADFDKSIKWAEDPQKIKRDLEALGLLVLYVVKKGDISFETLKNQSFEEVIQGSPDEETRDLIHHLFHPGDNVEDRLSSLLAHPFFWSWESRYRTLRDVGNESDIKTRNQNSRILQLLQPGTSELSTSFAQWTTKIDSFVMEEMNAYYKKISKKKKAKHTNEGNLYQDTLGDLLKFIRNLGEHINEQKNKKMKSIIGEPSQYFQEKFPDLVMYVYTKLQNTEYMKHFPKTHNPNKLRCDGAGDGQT

murine IRE1 = murine IRE1 (Mus musculus, UniProt Q9EQY0); assay: Fluorescence-based IRE1 endoribonuclease cleavage assay; type: biochemical
Chain of murine IRE1 (Q9EQY0 21-977): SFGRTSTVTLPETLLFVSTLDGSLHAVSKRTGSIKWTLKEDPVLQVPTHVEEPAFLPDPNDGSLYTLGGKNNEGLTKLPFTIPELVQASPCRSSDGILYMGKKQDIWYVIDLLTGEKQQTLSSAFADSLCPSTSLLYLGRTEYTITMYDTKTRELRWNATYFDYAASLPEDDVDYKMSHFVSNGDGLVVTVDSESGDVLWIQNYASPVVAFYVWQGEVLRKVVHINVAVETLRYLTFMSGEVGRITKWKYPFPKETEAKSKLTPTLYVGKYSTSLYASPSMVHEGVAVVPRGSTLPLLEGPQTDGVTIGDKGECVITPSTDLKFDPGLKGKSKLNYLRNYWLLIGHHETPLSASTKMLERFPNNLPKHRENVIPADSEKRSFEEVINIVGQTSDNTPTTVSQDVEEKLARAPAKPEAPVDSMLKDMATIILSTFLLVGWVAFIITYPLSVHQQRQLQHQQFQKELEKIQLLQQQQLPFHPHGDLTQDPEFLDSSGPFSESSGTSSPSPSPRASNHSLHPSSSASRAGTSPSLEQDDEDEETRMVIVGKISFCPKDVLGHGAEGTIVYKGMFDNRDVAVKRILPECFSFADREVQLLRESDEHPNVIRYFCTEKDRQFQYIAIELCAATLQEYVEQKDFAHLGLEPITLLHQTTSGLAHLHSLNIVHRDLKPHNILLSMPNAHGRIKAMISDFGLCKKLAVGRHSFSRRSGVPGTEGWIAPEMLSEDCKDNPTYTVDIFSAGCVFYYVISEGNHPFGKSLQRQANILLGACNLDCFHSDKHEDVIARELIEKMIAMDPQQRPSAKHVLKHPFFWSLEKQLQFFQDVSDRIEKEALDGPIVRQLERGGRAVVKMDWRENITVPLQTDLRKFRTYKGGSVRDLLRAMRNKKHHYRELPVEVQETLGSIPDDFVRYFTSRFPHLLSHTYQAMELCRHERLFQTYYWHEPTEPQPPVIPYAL

Human CK2a = Human CK2a (Homo sapiens, UniProt P68400); assay: In vitro inhibition of CK2α kinase activity; type: biochemical
Chain of Human CK2a (P68400 whole entry): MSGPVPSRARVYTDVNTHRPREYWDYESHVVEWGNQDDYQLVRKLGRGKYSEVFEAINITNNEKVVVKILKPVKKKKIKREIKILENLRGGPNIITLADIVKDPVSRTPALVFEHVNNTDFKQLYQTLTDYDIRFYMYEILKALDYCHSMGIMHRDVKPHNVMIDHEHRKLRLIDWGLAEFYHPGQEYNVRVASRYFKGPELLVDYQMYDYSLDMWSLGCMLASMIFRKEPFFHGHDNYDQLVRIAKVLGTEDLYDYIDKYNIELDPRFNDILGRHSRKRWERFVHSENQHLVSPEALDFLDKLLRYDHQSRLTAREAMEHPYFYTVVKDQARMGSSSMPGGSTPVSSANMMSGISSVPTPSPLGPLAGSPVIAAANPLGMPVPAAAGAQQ

porcine RNase L [4] = molecular target: T1, porcine RNase L; assay: BODIPY-ATP fluorescence polarization binding/competition assay
[5] = molecular target: T2, RNase L in human A549 cells (Homo sapiens, UniProt Q05823); assay: rRNA cleavage after pIC transfection in A549 cells; type: cell-based
T2 sequence (Q05823 1-741): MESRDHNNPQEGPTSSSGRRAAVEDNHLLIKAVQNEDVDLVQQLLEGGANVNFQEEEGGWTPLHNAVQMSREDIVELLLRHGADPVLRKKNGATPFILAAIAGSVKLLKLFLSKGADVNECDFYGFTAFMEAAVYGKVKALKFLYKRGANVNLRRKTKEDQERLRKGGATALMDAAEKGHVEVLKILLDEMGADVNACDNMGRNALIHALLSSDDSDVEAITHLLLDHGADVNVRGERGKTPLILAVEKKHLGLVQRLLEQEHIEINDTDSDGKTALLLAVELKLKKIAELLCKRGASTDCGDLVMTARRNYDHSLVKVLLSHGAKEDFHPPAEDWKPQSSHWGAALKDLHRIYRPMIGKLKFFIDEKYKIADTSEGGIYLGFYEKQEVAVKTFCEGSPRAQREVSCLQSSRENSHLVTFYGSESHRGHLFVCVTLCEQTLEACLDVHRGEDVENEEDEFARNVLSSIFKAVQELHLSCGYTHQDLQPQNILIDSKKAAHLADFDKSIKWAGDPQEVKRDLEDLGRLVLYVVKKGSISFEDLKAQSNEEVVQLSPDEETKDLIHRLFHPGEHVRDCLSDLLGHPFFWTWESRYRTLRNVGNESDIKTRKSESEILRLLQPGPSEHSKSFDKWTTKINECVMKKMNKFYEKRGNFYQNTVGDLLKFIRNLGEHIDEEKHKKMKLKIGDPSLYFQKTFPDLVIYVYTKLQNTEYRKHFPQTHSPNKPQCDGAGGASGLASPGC

[6] = tested on: casein kinase IIalpha (CK2α); conditions: cited from earlier work
glycogen phosphorylase b = conditions: read-out: IC50, glycogen phosphorylase b; cited from earlier work

SMILES: Nc1ncnc2c1ncn2[C@@H]1O[C@H](COP(=O)(O)OP(=O)(O)OP(=O)(O)O)[C@@H](O)[C@H]1O [ATP]
- Thermal stabilization of purified RNase L by ligand on its own (porcine RNase L H680N): pronounced stabilization
- ΔTm of RNase L (porcine RNase L H680N; named ligand(s) vs RNase L alone, SI Fig. S7, listed as ATP/MgCl2): 6 ± 0.2 °C

SMILES: CCN(CC)CCNC(=O)c1c(C)[nH]c(/C=C2\C(=O)Nc3ccc(F)cc32)c1C [sunitinib]
- Cytotoxicity (A549 cells): considerable cytotoxicity
- IC50 (RNase L [1]): 1400 nM
- Concentration required for the repression of RNase L cleavage activity (RNase L [2]; in cells): ~5 µM
- IC50 (RNase L [2]; read-out: IC50, antiviral function of RNase L in cells): 1000 nM

SMILES: O=c1oc2c(O)c(O)cc3c(=O)oc4c(O)c(O)cc1c4c23 [EA, ellagic acid]
- IC50 (porcine RNase L [3]; IC50, RNase L ribonuclease activity, 10-point dose–response, commercially sourced fresh powder, Fig. 1C, mean ± SEM of four curves): 73.5 ± 0.2 nM
- IC50 (murine IRE1): 270.6 ± 0.1 nM
- IC50 (Human CK2a): 419 nM
- Competitive displacement of BODIPY-ATP from RNase L (porcine RNase L [4]): neither EA nor VAL could competitively displace
- Decrease in potency in cells relative to in vitro against porcine RNase L ([5]; A549 and L929 cell lines): ~1,000 fold
- pIC-induced RNA cleavage pattern ([5]; A549 cells, 3 h preincubation, 12 ng/mL pIC for 2 h): progressively reduced in a concentration-dependent manner
- Cytotoxicity (A549 cells): not cytotoxic
- Potency of casein kinase II inhibition [6]: 20 nM
- IC50 ([6]; read-out: IC50, casein kinase IIalpha (CK2α)): 40 nM
- IC50 (glycogen phosphorylase b): 3200 nM

SMILES: Nc1ccc2ccc3c(N)ccc4ccc1c2c43 [1,6-diaminopyrene]
- Effect on RNase L ribonuclease activity (porcine RNase L [3]; Fig. 2): ineffective at complete inhibition
- Effect on IRE1 ribonuclease activity (murine IRE1; Fig. 2): ineffective at complete inhibition
